Assay outcomes (PubChem BioAssay)
Yeast lifespan up – extends the lifespan of yeast; AID 775; S. cerevisiae growth with nicotinamide, OD615; deaD strain in restrictive glucose medium; 0.68% of 130,000 active; inhibition of the nicotinamide effect, % at 10 µM;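 active means inhibition above a set limit, placed 3 SD over the median of all compounds, cut at about 26% in these data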;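 further: 0% = nicotinamide-treated wells and 100% = cells grown without nicotinamide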
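assay system = DeaD-strain S. cerevisiae | measured by = absorbance at 615 nm | probe or stimulus = nicotinamide 1.5 mM | buffer or medium = CSMM-D glucose medium, restrictive | times = 48 h at 30 °C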
Yeast growth inh – reduces growth of yeast BB579 in restrictive medium; S. cerevisiae BB579 growth, OD615, 48 h; AID 804; inhibition, % at 10 µM; 0.51% of 140,000 active;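 active means inhibition above a set limit, 3 SD over the mean compound inhibition, cut at about 44% in these data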
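System: Saccharomyces cerevisiae DeaD strain BB579, replicative lifespan model yeast | Buffer or medium: Restrictive glucose-based CSMM-D medium | Times: 4 h preincubation and 48 h exposure at 30 °C | Detection: OD615 turbidity measurement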
PostGolgi ctrl – growth of the yeast control strain, post-Golgi counter-screen; efflux-deficient yeast background strain, growth absorbance A615, 16 h; inhibition, % at 10 µM; 5% of 98,000 active; AID 738
PostGolgi yeast – growth inhibition of a yeast mutant, post-Golgi transport screen | 0.9% of 98,000 active | inhibition, % at 10 µM | AID 739 | post-Golgi transport phenotypic cell assay;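 further: yeast cells grown in 1536-well plates; yeast grown about 18 h at 30C before absorbance read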
Starred values were filed as active, the others as inactive; x = no result shown. This excerpt belongs to a sample that is enriched for hits. Unless noted, no stated cut-off is given here; in the data, active means inhibition above about 30%; inactive means the rest.

SMILES	Yeast lifespan up	Yeast growth inh	PostGolgi ctrl	PostGolgi yeast
CCCCCCOC(=O)Nc1ccc(S(=O)(=O)Nc2cccc([N+](=O)[O-])c2)cc1	9	-34	x	x
CSC1=NSC2=NC(=O)/C(=C\c3cccs3)C(=N)N12	43*	-5	x	x
Cc1nn(-c2c(Cl)cc(Cl)cc2Cl)c(=O)c2ccccc12	49*	-6	17	-11
Nc1nc2ccc(Oc3ccccc3)cc2s1	-17	-48	32*	10
CN1C(=O)NC(c2ccc(O)cc2)C(C(=O)c2cccs2)C1(O)C(F)(F)F (centres undefined)	34*	-15	7	-2
CCCCCCCCCCn1c2c(c(=N)c3c1CCC3)CCC2	-29	99*	97*	11
Cn1nc(C(F)(F)F)c(C#N)c1N1CCN(c2ccc(F)cc2)CC1	-5	-29	73*	3
CC(c1ccco1)N(C(=O)c1cccs1)c1ccccn1 (centres undefined)	-3	25	41*	3
Cc1ccc(CNC(=O)c2ccc(NC(=O)CCS(=O)(=O)c3cccs3)cc2)cc1	1	1	8	-5
Cc1ccc(Nc2cc(=O)oc3ccccc23)c(C)c1	-7	-8	44*	18
CCc1cccc(CC)c1NC(=O)Cn1c(-c2ccccc2Cl)nc2ccccc21	-2	-13	x	x
CCOC(=O)Nc1ccc2c(c1)Sc1ccccc1N2C(=O)CCN1CCOCC1	-8	-31	6	-2
Cc1ccc2nc(NC(=O)CCNS(=O)(=O)c3cccs3)sc2c1	-5	-27	36*	14
COc1ccc(C(=O)OC(C(=O)c2ccccc2)c2ccccc2)cc1 (centres undefined)	4	-19	66*	-1
c1ccc(-c2oc3ncnc(NCCN4CCOCC4)c3c2-c2ccccc2)cc1	-34	-65	92*	15
COc1c(Cl)cnn(-c2ccccc2)c1=O	-1	-3	x	x
CCCCNc1c2c3c(cccc3n(C)c1=O)C(=O)c1ccccc1-2	7	-40	58*	2
CCCCSc1nc(C)c(C(C)=O)cc1C#N	-16	50*	5	4
COc1ccc(-c2nc3c(=O)n(C)c(=O)[nH]c3n2CCc2ccccc2)cc1	-11	-22	-1	1
Cc1ccc(OCc2nnc(SCC(=O)c3cccs3)n2-c2ccccc2)cc1C	-11	-33	19	1
CC1CCC/C(=N\NC(=O)c2ccncc2)C1 (centres undefined)	1	-13	x	x
COc1cccc(-c2nn(C)c3sc(C(=O)NCc4ccc(C)cc4)cc23)c1	-3	-32	25	-8
Brc1ccccc1Cn1c(-c2cncs2)nc2ccccc21	0	2	63*	8
O=C(COc1ccc(Cl)cc1)NC1=NN(c2ccccc2)C(=O)C1	0	62*	x	x
CCN1/C(=C/c2ccc3ccccc3[n+]2CC)C=Cc2ccccc21	7	14	66*	-1
SMILES	Yeast lifespan up	Yeast growth inh	PostGolgi ctrl	PostGolgi yeast
CN1CCN(c2ccc(NC(=O)c3cccc(OCc4ccccc4)c3)cc2)CC1	-12	-48	39*	0
CCOC(=O)N(NC(=O)C(O)(CC(C)C)CC(C)C)c1ccccc1	2	-21	x	x
O=C(Nc1cc(C(F)(F)F)ccc1Cl)C1CCN(c2nnc(-n3cccc3)s2)CC1	-2	-48	39*	6
N#C/C(=C/c1cn(-c2ccccc2)nc1-c1cccc(OCc2ccc(F)cc2)c1)C(=O)NCCCn1ccnc1	-6	63*	x	x
Cc1nn(C)cc1/C=C1\SC(=S)NC1=O	-15	-48	-1	-2
O=C(CN1CCN(Cc2ccc(Cl)cc2)C1=O)NCCN1CCCC1	5	-35	x	x
O=C1CSC(c2cn(-c3ccccc3)nc2-c2ccccc2)N1Cc1ccco1 (centres undefined)	-6	-50	53*	4
COc1ccc(-c2cc(C(F)(F)F)nc(NC3CCCC3)n2)cc1OC	-5	-25	34*	0
COc1cc(NC(=O)Cn2nc(C(F)(F)F)c3c2CCCC3)cc(OC)c1OC	-4	-21	4	-6
CC1=C(C(=O)Nc2ccc(C)cc2C)C(c2ccc(C)o2)NC(=S)N1 (centres undefined)	3	-21	x	x
CCOC(=O)c1cccc(Nc2nc(-c3cccnc3)nc3ccccc23)c1	-15	-18	68*	4
CC(=O)N1CCN(Cc2nc3cc(NC(=O)c4ccccc4)ccc3n2C)CC1	0	-31	5	-10
COc1ccc(S(=O)(=O)N2CCCC(C(=O)NCc3ccncc3)C2)cc1 (centres undefined)	2	16	2	-1
CC(C)(C)OC(=O)[C@H]1[C@H](c2ccc([N+](=O)[O-])cc2)C2(C(=O)c3ccccc3C2=O)C2c3ccccc3C=NN21 (some centres undefined)	43*	-15	x	x
CCOC(=O)c1cc(-c2ccc(N)cc2)sc1N	-15	-40	6	6
Clc1cc(Sc2ccc(Br)cc2)nnc1-c1ccccc1	8	-84	65*	-8
CCCSC1=C(C#N)C(c2ccc(Cl)cc2Cl)CC(=O)N1 (centres undefined)	-16	-71	37*	-2
Cc1ccccc1Oc1cc(-n2ncc(Cl)c(Cl)c2=O)ncn1	46*	-31	x	x
COC(=O)c1cn(CC(=O)N2C(C)CCCC2C)c2ccccc12 (centres undefined)	x	-15	x	x
CN1C(=O)Cc2cc(S(=O)(=O)N3CCOCC3)ccc21	-16	-42	51*	2
O=C(/C=C/c1ccccc1)Nc1ncn[nH]1	36*	-22	6	0
O=C(CSc1nc2ccccc2o1)c1cc2ccccc2oc1=O	38*	-13	-1	-4
N#CCCCSC1=C(C#N)C(c2ccccc2Cl)CC(=O)N1 (centres undefined)	-1	-10	0	5
O=C(Nc1ncnc2sc3c(c12)CCCCC3)c1ccccc1	-8	-60	33*	48*
CCCCCOc1ccc(Cl)cc1CN1CCOCC1	-11	9	26	58*
SMILES	Yeast lifespan up	Yeast growth inh	PostGolgi ctrl	PostGolgi yeast
CCOC(=O)c1sc2nc(CC(=O)OC)nc(N3CCN(c4ccccn4)CC3)c2c1C	-11	-72	30*	2
O=C(CN1CCN(Cc2ccccc2F)C1=O)NCCc1ccc(Cl)cc1	-8	-54	3	-3
O=c1c2sc(-c3ccccc3)cc2nc2n1CCC2	x	83*	x	x
S=C(c1ccc(Br)cc1)N1CCN(Cc2ccccc2)CC1	7	-23	33*	-3
S=c1[nH]nc(-c2ccccn2)n1/N=C/c1ccc(Br)s1	-3	-33	x	x
Cc1nc2c(c(-c3ccccc3)c1C#N)C(=O)c1ccccc1-2	-17	-36	27	18
Cc1c(Cl)cnc(NC(=O)COC(=O)CCc2nc3ccccc3s2)c1Cl	9	-5	x	x
N#Cc1c(NCCCO)nc(NCc2ccccc2)c2c1CCN(Cc1ccccc1)C2	-10	-83	20	0
